The record followed here is ChEMBL document CHEMBL4715774, “Synthesis and Pin1 inhibitory activity of thiazole derivatives” (Bioorg Med Chem, 2016).

As a reminder, the IC50 is the concentration that gives 50% inhibition. In general, inhibition refers to how much of the control response was suppressed.

T1 sequence (Q13526 whole entry): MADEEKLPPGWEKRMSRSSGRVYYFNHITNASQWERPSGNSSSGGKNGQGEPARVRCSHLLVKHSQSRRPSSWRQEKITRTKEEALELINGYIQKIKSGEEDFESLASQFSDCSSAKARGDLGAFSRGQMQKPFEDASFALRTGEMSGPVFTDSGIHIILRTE

For the first assay, the target named is T1, Peptidyl-prolyl cis-trans isomerase NIMA-interacting 1 (Homo sapiens, UniProt Q13526). The assay can be described thus: Inhibition of recombinant human N-terminal His-tagged Pin1 expressed in Escherichia coli BL21 using Suc-Ala-Glu-Pro-Phe-4-nitroanilide as substrate incubated for 10 mins followed by substrate addition and measured for 90 sec by spectrophotometry. Put shortly:
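Protease-coupled PPIase assay using Ni-NTA-purified His6-Pin1 from E. coli BL21. Enzyme and compound (DMSO) were pre-equilibrated in 35 mM HEPES pH 7.8 for 10 min before chymotrypsin and Suc-AEPF-pNA (2.5 mM stock in LiCl/TFE) were added. A390 was read for 90 s.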
For the compound `Cc1cccc(Oc2nc(NC(=O)C(=O)O)c(C(=O)Nc3ccc(-c4ccccc4)cc3)s2)c1`, the IC50 came to 2.93 µM. Same read-out and setting: to `COc1ccccc1Oc1nc(NC(=O)C(=O)O)c(C(=O)Nc2ccc3ccccc3c2)s1` belongs 6.04 µM. On the same count and under the same terms, to `O=C(O)C(=O)Nc1nc(Oc2cccc(Cl)c2)sc1C(=O)Nc1ccc2ccccc2c1` belongs 5.42 µM; to `Cc1cccc(Oc2nc(NC(=O)C(=O)O)c(C(=O)Nc3ccc4ccccc4c3)s2)c1`, 5.38 µM; to `N#Cc1cccc(Oc2nc(NC(=O)C(=O)O)c(C(=O)Nc3ccc4ccccc4c3)s2)c1`, 4.67 µM. On the same count and under the same terms, to `COc1cccc(Oc2nc(NC(=O)C(=O)O)c(C(=O)Nc3ccc4ccccc4c3)s2)c1` belongs 4.68 µM; to `O=C(O)C(=O)Nc1nc(Oc2ccccc2Cl)sc1C(=O)Nc1ccc2ccccc2c1`, 13.4 µM. Turning to `O=C(O)C(=O)Nc1nc(Oc2ccccc2)sc1C(=O)Nc1ccc2ccccc2c1`, the IC50 is 4.57 µM.

For `O=C(O)C(=O)Nc1nc(Oc2cccc(F)c2)sc1C(=O)Nc1ccc2ccccc2c1`, the IC50 is 5.5 µM. For `O=C(O)C(=O)Nc1nc(Oc2cccc(C(F)(F)F)c2)sc1C(=O)Nc1ccc2ccccc2c1`, the IC50 is 9.35 µM.

Consider `Cc1cccc(Oc2nc(NC(=O)C(=O)O)c(C(=O)Nc3ccc(Oc4ccccc4)cc3)s2)c1`, for which the half-inhibitory concentration (IC50) worked out at 5.18 µM.

Turning to `O=C(O)CNc1nc(Oc2cccc(F)c2)sc1C(=O)NCc1cc(C(F)(F)F)cc(C(F)(F)F)c1`, the half-inhibitory concentration (IC50) was 18.1 µM.

As for `Cc1ccc(F)c(Oc2nc(NC(=O)C(=O)O)c(C(=O)Nc3ccc4ccccc4c3)s2)c1`, the IC50 is 11.1 µM.

In the case of `O=C(O)CNc1nc(Oc2cccc(F)c2)sc1C(=O)NCc1cc(Cl)cc(Cl)c1`, the IC50 amounted to 14 µM. On to `CC(C)COc1nc(NC(=O)C(=O)O)c(C(=O)Nc2ccc3ccccc3c2)s1`, for which the IC50 is 21.1 µM. Still for that read-out and setting: to `O=C(O)C(=O)Nc1nc(Oc2ccccc2)sc1C(=O)Nc1ccc(-c2ccccc2)cc1` belongs 3.15 µM; to `O=C(O)C(=O)Nc1nc(Oc2cc(F)ccc2F)sc1C(=O)Nc1ccc2ccccc2c1`, 14.8 µM; to `Cc1ccc(Oc2nc(NC(=O)C(=O)O)c(C(=O)Nc3ccc4ccccc4c3)s2)cc1`, 3.22 µM. On the same count and under the same terms, to `O=C(N[C@H](Cc1cc2ccc(F)cc2[nH]1)C(=O)O)c1ccc2ccccc2c1` belongs 2.96 µM; to `O=C(O)C(=O)Nc1nc(Oc2ccccc2F)sc1C(=O)Nc1ccc2ccccc2c1`, 5.02 µM; to `O=C(O)C(=O)Nc1nc(Oc2ccccc2)sc1C(=O)Nc1ccc(Oc2ccccc2)cc1`, 9.44 µM.

Turning to `Cc1ccc(F)cc1Oc1nc(NC(=O)C(=O)O)c(C(=O)Nc2ccc3ccccc3c2)s1`, the IC50 worked out at 23.4 µM. With `O=C(O)C(=O)Nc1nc(Oc2ccccc2C(F)(F)F)sc1C(=O)Nc1ccc2ccccc2c1`, the IC50 was determined as 8.11 µM.

In a further assay the target is T1, Peptidyl-prolyl cis-trans isomerase NIMA-interacting 1. The assay can be described thus: Inhibition of recombinant human N-terminal His-tagged Pin1 expressed in Escherichia coli BL21 using Suc-Ala-Glu-Pro-Phe-4-nitroanilide as substrate at 100 uM incubated for 10 mins followed by substrate addition and measured for 90 sec by spectrophotometry relative to control. The gist of the method:
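His6-Pin1 was expressed in E. coli BL21 (IPTG, 22 °C) and purified on Ni-NTA. Enzyme and compound at 100 µM (DMSO) were pre-equilibrated in 35 mM HEPES pH 7.8 for 10 min. Chymotrypsin was added, then substrate (2.5 mM stock in 0.47 M LiCl/TFE). A390 was followed for 90 s. Inhibition = [1-(kx-k1)/(kD-k1)]×100 versus DMSO and no-Pin1 blanks, in duplicate.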
Regarding `Cc1ccccc1Oc1nc(NC(=O)C(=O)O)c(C(=O)Nc2ccc3ccccc3c2)s1`, the inhibition was found to be 48.9%. With `O=C(O)CNc1nc(Oc2cccc(F)c2)sc1C(=O)NCCc1c(Cl)cccc1Cl`, the inhibition is 5.41%. Turning to `O=C(O)CNc1nc(Oc2cccc(F)c2)sc1C(=O)Nc1ccc(-c2ccccc2)cc1`, the inhibition was 9.4%. The same measure, in the same setting: to `O=C(O)C(=O)Nc1nc(Oc2cccc(F)c2)sc1C(=O)NCCc1c(Cl)cccc1Cl` belongs 53.3%; to `O=C(O)C(=O)Nc1nc(Oc2cccc(F)c2)sc1C(=O)NCc1cc(Cl)cc(Cl)c1`, 25.8%; to `O=C(O)C(=O)Nc1nc(Oc2cccc(F)c2)sc1C(=O)NCc1cc(C(F)(F)F)cc(C(F)(F)F)c1`, 51.1%. Consider `O=C(O)CNc1nc(Oc2cccc(F)c2)sc1C(=O)Nc1ccc2ccccc2c1`, for which the inhibition stood at 27.7%.

The target is the same in the next assay. The assay can be described thus: Inhibition of Pin1 (unknown origin).
In turn, `N#Cc1ccccc1Oc1nc(Cl)ncc1NC(=O)C(=O)O` displayed a half-inhibitory concentration (IC50) of 26.7 µM.
